In brackets after ≈: the same amount, converted by molar mass. Activity calls are given as the source filed them. The rule behind the calls is not given here.
How the values were obtained:
Candida albicans [1] = assay: Antifungal activity against Candida albicans ATCC 64124 after 48 hrs by broth dilution method; assay type: functional; conditions: Candida albicans, ATCC 64124, 48 h
How it was run: (§1)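 CLSI M27-A3 broth microdilution with minor modifications. Overnight YPD culture grown at 35 °C, 200 rpm, adjusted to OD600 0.12, diluted in RPMI 1640 buffered to pH 7.0 with 0.165 M MOPS to a final 1–2 × 10^3 CFU/mL. Test compounds at 0.015–31.3 µg/mL, 48 h at 35 °C, DMSO <1.25%. […] Triplicate.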

Candida albicans [2] = assay: Ratio of MIC80 for voriconazole resistant Candida albicans ATCC 64124 sessile cells to MIC for voriconazole resistant Candida albicans ATCC 64124; assay type: functional
[3] = Solubility of the compound in DMSO; assay type: physicochemical
Candida albicans [4] = assay: Antifungal activity against Candida albicans ATCC 10231 at 7.8 ug/mL incubated for 1 hr by propidium iodide staining-based fluorescence microscopic method; assay type: functional
How it was run: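 C. albicans ATCC 10231 grown overnight in YPD broth at 35 °C with shaking at 200 rpm, then transferred to RPMI 1640. Cells were exposed to drug and stained with propidium iodide, which enters only cells with compromised membranes. Uptake was judged by fluorescence microscopy against an untreated control.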

Candida parapsilosis [5] = assay: Antifungal activity against Candida parapsilosis ATCC 22019 after 48 hrs by broth dilution method; assay type: functional; conditions: Lodderomyces parapsilosis, ATCC 22019, 48 h
Candida albicans [6] = assay: Antifungal activity against itraconazole and fluconazole susceptible Candida albicans ATCC MYA-2310 after 48 hrs by broth dilution method; assay type: functional; conditions: Candida albicans, ATCC MYA-2310, 48 h
Aspergillus nidulans [7] = assay: Antifungal activity against Aspergillus nidulans ATCC 38163 after 48 hrs in the presence of 10% FBS by broth dilution method; assay type: functional; conditions: ATCC 38163, 48 h
Candida albicans [8] = assay: Inhibition of 14alpha-demethylase in Candida albicans ATCC 10231 assessed as eburicol levels at 0.975 ug/mL by GC-MS analysis; design: scale not given: the % may be the effect or the level left
How it was run: (§2)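 C. albicans ATCC 10231 was treated with drug or DMSO (no-drug control). Sterols were extracted and analysed by GC-MS; lanosterol, eburicol, ergosterol and 14α-methyl ergosta-8,24(28)-diene-3β,6α-diol were quantified as percent of sterols.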

Candida albicans [9] = assay: Inhibition of 14alpha-demethylase in Candida albicans ATCC 10231 assessed as 14alpha-methyl ergosta-8,24(28)-dien-3beta,6alpha-diol levels at 0.975 ug/mL by GC-MS analysis; design: scale not given: the % may be the effect or the level left; how it was run: as §2
Candida albicans [10] = assay: Antifungal activity against itraconazole and fluconazole resistant Candida albicans ATCC 90819 after 48 hrs by broth dilution method; assay type: functional; conditions: Candida albicans, ATCC 90819, 48 h; how it was run: as §1
Candida albicans [11] = assay: Antifungal activity against Candida albicans ATCC 10231 after 48 hrs in the presence of 10% FBS by broth dilution method; assay type: functional; conditions: ATCC 10231, 48 h
Candida albicans [12] = assay: Antifungal activity against Candida albicans ATCC 10231 after 48 hrs by broth dilution method; assay type: functional; conditions: ATCC 10231, 48 h
Candida parapsilosis [13] = assay: Antifungal activity against Candida parapsilosis ATCC 22019 after 48 hrs in the presence of 10% FBS by broth dilution method; assay type: functional; conditions: Lodderomyces parapsilosis, ATCC 22019, 48 h
Candida albicans [14] = assay: Antifungal activity against itraconazole and fluconazole resistant Candida albicans ATCC MYA-1237 after 48 hrs by broth dilution method; assay type: functional; conditions: Candida albicans, ATCC MYA-1237, 48 h; how it was run: as §1
Candida albicans [15] = assay: Inhibition of 14alpha-demethylase in Candida albicans ATCC 10231 assessed as ergosterol levels at 0.975 ug/mL by GC-MS analysis; design: scale not given: the % may be the effect or the level left; how it was run: as §2
Candida albicans [16] = assay: Inhibition of 14alpha-demethylase in Candida albicans ATCC 10231 assessed as total sterol levels at 0.975 ug/mL by GC-MS analysis; design: scale not given: the % may be the effect or the level left; how it was run: as §2
Pichia kudriavzevii = assay: Antifungal activity against Candida krusei ATCC 6258 after 48 hrs by broth dilution method; assay type: functional; conditions: Pichia kudriavzevii, ATCC 6258, 48 h
How it was run: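 Yeasts tested per CLSI M27-A3 with minor changes. An overnight YPD culture (35 °C, 200 rpm) was adjusted to OD600 0.12 and diluted in MOPS-buffered RPMI 1640 (pH 7.0) to a final 1–2 × 10^3 CFU/mL. Compounds 0.015–31.3 µg/mL, DMSO <1.25%.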

Candida albicans [17] = assay: Antifungal activity against itraconazole and fluconazole susceptible Candida albicans ATCC MYA-2876 after 48 hrs by broth dilution method; assay type: functional; conditions: Candida albicans, ATCC MYA-2876, 48 h
Candida albicans [18] = assay: Antibiofilm activity against voriconazole resistant Candida albicans ATCC 64124 sessile cells incubated for 24 hrs by XTT reduction assay; assay type: functional; conditions: ATCC 64124, 24 h
How it was run: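 Strain B grown overnight in YPD broth at 35 °C, diluted to OD600 0.1 (~10^6 CFU/mL), then grown statically for 24 h at 37 °C to form biofilm. Washed with PBS, then drug in RPMI 1640 at 0.12–62.5 µg/mL for 24 h at 37 °C. Read-out: XTT 0.5 mg/mL with menadione 1 µM, 2 h, A490. SMIC50/SMIC80 are 50%/80% decreases versus drug-free biofilm. Duplicate.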

Candida albicans [19] = assay: Antifungal activity against itraconazole and fluconazole resistant Candida albicans ATCC MYA-1003 after 48 hrs by broth dilution method; assay type: functional; conditions: Candida albicans, ATCC MYA-1003, 48 h; how it was run: as §1
Nakaseomyces glabratus = assay: Antifungal activity against Candida glabrata ATCC 2001 after 48 hrs by broth dilution method; assay type: functional, CBS 138; conditions: Nakaseomyces glabratus, CBS 138, 48 h
Candida albicans [20] = assay: Inhibition of 14alpha-demethylase in Candida albicans ATCC 10231 assessed as lanosterol levels at 0.975 ug/mL by GC-MS analysis; design: scale not given: the % may be the effect or the level left; how it was run: as §2
[21] = Aqueous solubility of the compound; assay type: physicochemical; conditions: buffer
Aspergillus flavus = assay: Antifungal activity against Aspergillus flavus ATCC MYA-3631 after 48 hrs by broth dilution method; assay type: functional; conditions: ATCC MYA-3631, 48 h
Aspergillus nidulans [22] = assay: Antifungal activity against Aspergillus nidulans ATCC 38163 after 48 hrs by broth dilution method; assay type: functional; conditions: Aspergillus nidulans, ATCC 38163, 48 h
How it was run: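 A. nidulans run per CLSI M38-A2. PDA spores were filtered through glass wool and counted by hemocytometer. Test range 0.03–31.3 µg/mL in MOPS-buffered RPMI 1640 (pH 7.0), final 5 × 10^5 CFU/mL.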

Aspergillus terreus = assay: Antifungal activity against Aspergillus terreus ATCC MYA-3633 after 48 hrs by broth dilution method; assay type: functional; conditions: Aspergillus terreus, ATCC MYA-3633, 48 h
How it was run: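 Molds tested per CLSI M38-A2. Spores were harvested from sporulating PDA cultures by filtering through glass wool and counted on a hemocytometer. Serial dilutions (0.03–31.3 µg/mL) were made in RPMI 1640 buffered to pH 7.0 with 0.165 M MOPS, final inoculum 5 × 10^5 CFU/mL.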

With `CCCCCCCCCCCCN1CCN(CC(O)(Cn2cncn2)c2ccc(Cl)cc2Cl)CC1` (configuration not stated) the MIC (Candida albicans [1]) was 14.9 µM (≈ 7.82 µg/mL), the Ratio (Candida albicans [2]) was 2 - 4 and the solubility [3] was “Soluble”. The Activity (Candida albicans [4]) was “inactive”, the MIC (Candida parapsilosis [5]) was 0.46 µM (≈ 0.241 µg/mL) and the MIC (Candida albicans [6]) was 7.4 µM (≈ 3.88 µg/mL). It also gave an MIC (Aspergillus nidulans [7]) of 3.9 µg/mL, an Activity (Candida albicans [8]) of 1.15% and an Activity (Candida albicans [9]) of 11.1%. The MIC (Candida albicans [10]) was 7.4 µM (≈ 3.88 µg/mL), the MIC (Candida albicans [11]) was 1.95 µg/mL and the MIC (Candida albicans [12]) was 3.7 µM (≈ 1.94 µg/mL). It also gave an MIC (Candida parapsilosis [13]) of 0.24 µg/mL, an MIC (Candida albicans [14]) of 7.4 µM (≈ 3.88 µg/mL) and an Activity (Candida albicans [15]) of 50.6%. The Activity (Candida albicans [16]) was 3.56 to 4.08%, the MIC (Pichia kudriavzevii) was 3.7 µM (≈ 1.94 µg/mL) and the MIC (Candida albicans [17]) was 7.4 µM (≈ 3.88 µg/mL). The MIC50 (Candida albicans [18]) was 15.6 µg/mL (≈ 29.7 µM), the MIC80 (Candida albicans [18]) was 31.3 µg/mL (≈ 59.7 µM) and the MIC (Candida albicans [19]) was 3.7 µM (≈ 1.94 µg/mL). The MIC (Nakaseomyces glabratus) was 1.9 µM (≈ 0.997 µg/mL), the Activity (Candida albicans [20]) was 29.5% and the solubility [21] was “Soluble”. For the same molecule, the MIC (Aspergillus flavus) was 7.4 µM (≈ 3.88 µg/mL), the MIC (Aspergillus nidulans [22]) was 3.7 µM (≈ 1.94 µg/mL) and the MIC (Aspergillus terreus) was 3.7 µM (≈ 1.94 µg/mL).
